From ChEMBL document CHEMBL4610072, “Polyacetylenes from Oplopanax horridus and Panax ginseng: Relationship between Structure and PPARγ Activation” (J Nat Prod, 2020)

Columns and labels:
Type in all cases: cell-based
HEK293 [1] = experiment: Cytotoxicity against HEK293 cells assessed as cell viability at 10 uM after 24 hrs by resazurin conversion assay; conditions: human, hek293, 24 h
Summary of the method: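 HEK293 cells seeded 5 × 10^5 per well, grown overnight, then exposed to 10 μM compound in stripped DMEM for 24 h; vehicle 0.4% DMSO. Wells PBS-washed, then 10 μg/mL resazurin in PBS added for 4 h; conversion read by fluorescence (excitation 535 nm). Viability relative to vehicle; at least three experiments, four technical replicates each.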

[2] = (§1) Cytotoxicity against HEK293 cells assessed as cell viability at 3 uM after 18 hrs by luciferase assay relative to control; conditions: human, HEK293 cells; read-out: Activity
Summary of the method: (§2)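 HEK293 cells calcium-phosphate co-transfected with PPARγ expression plasmid, PPRE-luciferase reporter and pEGFP-N1; 6 h later reseeded at 4 × 10^5/well in DMEM with 5% charcoal-stripped serum and given 3 μM compound for 18 h; vehicle 0.1% DMSO. After lysis, EGFP fluorescence relative to vehicle gave viability; n = 3–4, four technical replicates.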

HEK293 [3] = experiment: as §1; conditions: human, hek293, 18 h, 3 µM; summary of the method: as §2
[4] = molecular target: T1, Peroxisome proliferator-activated receptor gamma (Homo sapiens) (UniProt P37231); experiment: Activation of human PPARgamma expressed in HEK293 cells assessed as maximum fold activation at 0.1 to 30 uM incubated for 18 hrs by luciferase reporter assay relative to control
T1 sequence (whole entry): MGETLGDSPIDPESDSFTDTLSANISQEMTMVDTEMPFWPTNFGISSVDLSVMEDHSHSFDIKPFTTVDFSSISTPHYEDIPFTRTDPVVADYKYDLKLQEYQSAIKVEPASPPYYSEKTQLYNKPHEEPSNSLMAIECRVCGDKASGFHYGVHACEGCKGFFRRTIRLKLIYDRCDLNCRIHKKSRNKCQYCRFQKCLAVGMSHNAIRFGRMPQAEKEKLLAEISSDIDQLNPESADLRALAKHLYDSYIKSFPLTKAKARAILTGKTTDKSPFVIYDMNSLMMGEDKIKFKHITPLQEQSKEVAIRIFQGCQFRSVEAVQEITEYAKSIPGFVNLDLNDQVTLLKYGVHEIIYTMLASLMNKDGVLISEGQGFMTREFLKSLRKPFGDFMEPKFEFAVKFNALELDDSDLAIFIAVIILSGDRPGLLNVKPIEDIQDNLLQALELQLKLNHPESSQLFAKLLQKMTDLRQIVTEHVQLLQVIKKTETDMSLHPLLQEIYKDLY

SMILES	Activity (HEK293 [1])	further results
OCCCCCCCC/C=C\[C@H](O)C#CC#C[C@@H](O)CCO	Non-Toxic	–
C=C[C@@H](O)C#CC#CC/C=C\CCCCCCCCOC(C)=O	Non-Toxic	viability at 18 h, 3 µM [2]: > 70%
CCCCCCC[C@@H]1O[C@@H]1CC#CC#CC(=O)CC	Non-Toxic	–
CC[C@@H](O)C#CC#C/C=C/[C@@H](O)CCCCCCCCO	Non-Toxic	–
CCCCCCC/C=C\[C@H](O)C#CC#C[C@@H](O)CCO	Non-Toxic	–
C=C[C@H](O)C#CC#C[C@@H](O)/C=C\CCCCCCCCOC(C)=O	Non-Toxic	–
CC[C@H](O)C#CC#C[C@@H](O)/C=C\CCCCCCCCOC(C)=O [OPLOPANDIOL ACETATE]	Non-Toxic	–
C=CCCCCC[C@@H]1O[C@@H]1CC#CC#CC(=O)CC	Non-Toxic	–
C=C[C@@H](O)C#CC#C/C=C/[C@@H](O)CCCCCCC	Non-Toxic	–
C=C[C@H](O)C#CC#C[C@@H](O)/C=C\CCCCCCC	Non-Toxic	Activity (HEK293 [3]): Toxic
C=C[C@@H](O)C#CC#CC/C=C\CCCCCCCCO	Non-Toxic	viability at 18 h, 3 µM [2]: > 70%
CC[C@H](O)C#CC#C[C@@H](O)/C=C\CCCCCCCCO	Non-Toxic	–
C=C[C@@H](O)C#CC#C[C@@H](O)/C=C\CCCCCCC [FALCARINDIOL]	–	Emax [4]: 3.26
C=C[C@@H](O)C#CC#CC/C=C\CCCCCCC	Non-Toxic	viability at 18 h, 3 µM [2]: > 70%
C=C[C@H](O)C#CC#C[C@@H](O)/C=C\C(O)CCCCCC (some centres undefined)	Non-Toxic	–
CC(=O)OCCCCCCCC/C=C\[C@H](O)C#CC#C[C@@H](O)CCO	Non-Toxic	–
CCCCCCC/C=C\[C@H](O)C#CC#C[C@@H](O)CC [OPLOPANDIOL]	Non-Toxic	–
C=C[C@H](O)C#CC#C[C@@H](O)/C=C\CCCCCCCCO	Non-Toxic	–
CCCCCCC[C@H](O)/C=C/C#CC#C[C@H](O)CC	Non-Toxic	–
CC[C@@H](O)C#CC#C/C=C/[C@@H](O)CCCCCCCCOC(C)=O	Non-Toxic	–
C=C[C@@H](O)C#CC#C/C=C/[C@@H](O)CCCCCCCCO	Non-Toxic	–
C=C[C@@H](O)C#CC#C/C=C/[C@@H](O)CCCCCCCCOC(C)=O	Non-Toxic	–
C=C[C@@H](O)C#CC#CCC1OC1CCCCCCC (some centres undefined)	Non-Toxic	viability at 18 h, 3 µM [2]: > 70%
CCCCCCC(O)/C=C\[C@H](O)C#CC#C[C@@H](O)CC (some centres undefined)	Non-Toxic	–
